This is a sample that favours compounds with a hit; in the whole collection about 3.1% have one here.
KCNK3 inh = human KCNK3 channel inhibition, primary screen | O14649 | CHO-KCNK3 thallium flux, FluxOR fluorescence; active compounds read low | B-score at 10 µM | 340,000 tested, 0.84% active | AID 602410;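 active means B-score under library mean minus 4 SD, starting fluorescence ratio at most library mean plus 5 SD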;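 further: more negative B-score means stronger inhibition of thallium flux through KCNK3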
KCNQ1 inh = human KCNQ1 channel inhibition; CHO-K1 KCNQ1, FluxOR thallium flux fluorescence; active compounds read high; B-score at 10 µM; 310,000 tested, 1.3% active; AID 2642;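 active means compounds whose thallium flux B-score, printed positive for inhibition, exceeds three library SD while starting fluorescence stays within three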;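 further: channel opened by potassium depolarization with thallium stimulus after 20 min compound exposure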
hERG rescue = compounds protecting human hERG from proarrhythmic drug block | AID 1511 | Q12809 | activation (rescue from dofetilide block), less the hit threshold, % at 10 µM | 310,000 tested, 0.51% active | CHO-hERG, FluxOR thallium flux, dofetilide IC70 present;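 active means activation above the mean of controls blocked by dofetilide plus 5 SD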;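 further: thallium influx through hERG after potassium depolarization seen as dye fluorescence rise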
KCNK9 block = inhibitors of human KCNK9 two-pore domain potassium channel; Q9NPC2; B-score at 10 µM; AID 488922; 310,000 tested, 1.2% active; HEK293 KCNK9, FluxOR thallium flux fluorescence; active compounds read low;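 active means ratio B-score over 3 SD below the library mean, with starting fluorescence within 5 SD of its mean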;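 further: negative B-score means less thallium flux so channel inhibition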
Target sequence (Q9NPC2 whole entry, looked up, the tested form may be a part): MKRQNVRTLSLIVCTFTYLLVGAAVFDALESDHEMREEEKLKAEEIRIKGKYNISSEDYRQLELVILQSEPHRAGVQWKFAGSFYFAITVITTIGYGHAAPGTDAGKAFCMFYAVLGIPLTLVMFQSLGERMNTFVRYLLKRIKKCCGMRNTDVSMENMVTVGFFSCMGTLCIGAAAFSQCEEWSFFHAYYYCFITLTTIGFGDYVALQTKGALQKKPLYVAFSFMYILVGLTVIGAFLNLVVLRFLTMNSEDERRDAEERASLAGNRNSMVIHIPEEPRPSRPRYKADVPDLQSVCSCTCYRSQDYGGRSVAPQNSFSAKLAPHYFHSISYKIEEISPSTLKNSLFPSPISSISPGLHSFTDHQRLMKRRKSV
KCNQ1 act = potentiates or activates the human KCNQ1 potassium channel. 310,000 tested, 0.35% active. P51787. AID 2648. B-score at 10 µM. CHO-K1 KCNQ1, thallium flux FluxOR fluorescence; active compounds read high;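 active means fluorescence ratio B-score, a plate-corrected score, at least three library SD, with initial intensity B-score within 5 SD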
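Assay system: CHO-K1 cells stably expressing KCNQ1. Medium: assay buffer for compound exposure, DMSO matched across wells. Timing: 37 °C overnight plating, 90-min dark dye load, 20-min compound pretreatment. Signal: kinetic FluxOR fluorescence, 10 s baseline plus 110 s post-stimulus.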
KCNK9 block conf = human KCNK9 inhibitor confirmation | HEK293 KCNK9 cells, FluxOR thallium flux fluorescence | inhibition, % at 10 µM | 4,900 tested, 43% active | shares compounds with KCNK9 block | AID 492992;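 active means thallium signal inhibited by more than 5 SD of the compound-free buffer control wells, on both duplicate plates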;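 further: 0% = assay buffer control wells without compound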
Kir2-1 spec = selectivity of KCNK9 modulators against mouse Kir2.1. shares compounds with KCNK9 block. 4,900 tested, 4% active. Kir2.1 cells, FluxOR thallium flux fluorescence. inhibition, % at 10 µM;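 active means thallium signal drop more than 5 SD beyond the mean of the no-compound control wells, seen in both duplicate plates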;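 further: signal is fluorescence rise after thallium addition divided by baseline fluorescence; plate controls were assay buffer only for no effect and full block by chlorpromazine control for full effect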
HEK293 Tl ctr = second counter-screen for KCNK9 modulators: effect in non-induced cells; non-induced KCNK9-HEK293, FluxOR thallium flux; inhibition, % at 10 µM; 4,900 tested, 40% active; shares compounds with KCNK9 block; AID 492997;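 active means thallium signal drop beyond 5 SD of the untreated control mean, on both duplicate plates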;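 further: plate controls were buffer only IC0 wells for no effect and SID17386958 at its maximal inhibitory level for full effect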
The depositor's hits bear a star; i = inactive; / = not tested or not shown.

SMILES | KCNK3 inh | KCNQ1 inh | hERG rescue | KCNK9 block | KCNQ1 act | KCNK9 block conf | Kir2-1 spec | HEK293 Tl ctr
Cn1cc(S(=O)(=O)N2CCN(c3cccc(Cl)c3)CC2)c(=O)n(C)c1=O | i | i | -10 | i | i | i | i | i
COc1ccc(C(=O)C2CCCN(C(=O)C3=CCCC3)C2)c(C)c1 (configuration not stated) | i | i | -14 | i | i | i | i | i
COC(=O)C1=C(C)OC(N)=C(C#N)C1c1ccccc1 (configuration not stated) | i | i | -1 | i | i | / | / | /
Cc1cccnc1Nc1nc(-c2ccccc2)cs1 | i | i | -1 | i | i | i | i | 26%*
O=C(NCC(=O)N(c1cccnc1)C(C(=O)NC1CCCC1)c1cccs1)c1ccco1 (configuration not stated) | i | i | -5 | i | i | / | / | /
CCNC(=O)CC1S/C(=N/N=C(\C)c2ccccc2)NC1=O (configuration not stated) | i | i | -8 | i | i | / | / | /
Brc1ccc(Cn2c(-c3ccc(Br)o3)nc3ccccc32)o1 | i | i | -8 | -8.8* | i | i | i | 32%*
COc1ccc(-n2c(Cc3cccn3C)nnc2SCC(=O)Nc2cccc(Cl)c2)cc1 | i | i | -3 | i | i | i | i | i
CN(CC(=O)Nc1ccc(OC(F)(F)F)cc1)C(=O)Cc1cccs1 | i | / | / | / | / | / | / | /
S=C(NCCN1CCOCC1)Nc1cccc(Cl)c1 | i | i | -8 | i | i | / | / | /
Oc1c(C(Nc2nccs2)c2ccc(C(F)(F)F)cc2)ccc2cccnc12 (configuration not stated) | i | i | -15 | i | i | i | i | i
CCc1nnc(NS(=O)(=O)c2ccc(N/C=C(\C=O)c3nc4cc(Cl)ccc4o3)cc2)s1 | i | i | -15 | i | i | i | i | i
O=C(NCc1ccccc1Cl)C(=O)c1cn(CC(=O)N2CCOCC2)c2ccccc12 | i | i | -6 | i | i | / | / | /
CCN(CC)S(=O)(=O)c1ccc(N2CCOCC2)c(NC(=O)c2ccccc2)c1 | i | i | -15 | i | i | / | / | /
COc1ccc(/C=C/C(=O)c2ccccc2)cc1COc1ccccc1F | -12* | i | -12 | -12* | i | 50%* | i | 32%*
Cc1sc2ncn(CC(=O)N3CCOCC3)c(=O)c2c1-c1ccccc1 | i | i | -12 | i | i | / | / | /
Cc1ccc(CN(c2ccc(C(=O)Nc3cccnc3)cc2)S(C)(=O)=O)cc1 | i | i | -9 | i | i | / | / | /
CCN(CCCNC(=O)c1cc2c(-c3cccc(OC)c3)nn(C)c2s1)Cc1ccccc1 | i | i | -13 | i | i | / | / | /
COc1ccc(CN2C(=O)CNC2=S)cc1 | i | i | -2 | i | i | / | / | /
COc1ccccc1-c1nc(C#N)c(N2CCN(c3cccc(Cl)c3)CC2)o1 | i | i | -13 | -8.6* | i | 48%* | i | i
COc1ccc(NC(=O)Cc2c(F)cccc2Cl)c(OC)c1 | i | i | -9 | i | i | / | / | /
CC(C)(C)NC(=O)C12CC3CC(CC(Cl)(C3)C1)C2 | i | i | -7 | i | i | / | / | /
COC(=O)c1cc(C(=O)OCC(=O)c2ccc[nH]2)cc([N+](=O)[O-])c1 | i | / | / | / | / | / | / | /
CNS(=O)(=O)c1ccc(NCC2COc3ccccc3O2)c([N+](=O)[O-])c1 (configuration not stated) | i | i | -2 | i | i | / | / | /
CN(C)CCn1c(=O)n(C2CCCCC2)c(=O)c2c3c(sc21)CCCCC3 | i | i | -5 | i | i | i | i | i
SMILES | KCNK3 inh | KCNQ1 inh | hERG rescue | KCNK9 block | KCNQ1 act | KCNK9 block conf | Kir2-1 spec | HEK293 Tl ctr
c1csc(-c2nc3ccccn3c2NC2CCCCC2)c1 | i | i | -7 | i | i | / | / | /
O=C(C(=Cc1ccccc1)CN1CCCCC1)c1ccccc1 | i | / | / | / | / | / | / | /
CN(C)CC/C=C1/c2cc(F)ccc2CSc2ccc(F)cc21 | i | i | -11 | i | i | / | / | /
CCCc1[nH]nc2c1C1(CCN(C(=O)OCc3ccccc3)CC1)C(C#N)=C(N)O2 | i | i | -9 | -9.7* | i | 32%* | i | i
O=C(Nc1cc2c3c(c1)C1CCCC1CN3CC1CCCC21)c1ccccc1 (configuration not stated) | i | 9* | -10 | -12* | i | i | i | i
Cn1cc(/C=C/c2cc[n+](C)cc2)c2cc(F)ccc21 | i | i | -36 | i | i | / | / | /
O=CNCc1nc2ccccc2n1CCCc1ccccc1 | i | i | -8 | i | i | / | / | /
NS(=O)(=O)c1ccc(NC(=O)C2COc3ccccc3O2)cc1 (configuration not stated) | / | i | -7 | i | i | / | / | /
Cc1ccc(-c2cc(N)n(-c3ccc(F)cc3)n2)cc1 | i | i | -12 | i | i | / | / | /
Cc1cccc(C)c1NC(=O)C(C)c1ccc(-c2ccccc2)c(F)c1 (configuration not stated) | i | i | -1 | -10* | i | 47%* | i | 46%*
CCCCc1ccc(-c2ccc(Br)cc2)nc1 | i | i | -6 | i | i | i | i | i
O=C(OCc1ccccc1Cl)c1ccccc1C(=O)c1ccccc1 | i | i | -5 | -8.7* | i | i | 41%* | 38%*
COc1ccc(-c2ccc(OC)c([C@H]3[C@@H]4C=CCC[C@@]4(C)C(=O)N3Cc3ccccc3)c2)cc1OC | i | i | -16 | i | i | / | / | /
Cc1ccc(NC(=O)c2cc(C(=O)c3cc(Cl)ccc3O)cn(-c3ccc(C)cc3)c2=O)cc1 | i | i | -8 | i | i | / | / | /
CC1=NOC(=O)/C1=C\c1ccc(-c2cccc(Cl)c2)o1 | i | i | -12 | i | i | i | i | i
N#Cc1c(N)nc(SCc2ccncc2)c(C#N)c1-c1cccs1 | i | i | -15 | i | i | / | / | /
CC1CCCN(C(=O)N2c3ccccc3Sc3ccccc32)C1 (configuration not stated) | i | i | -11 | -11* | i | 52%* | i | 44%*
CC(C)Oc1ccc(Nc2ncnc3ccccc23)cc1 | i | i | -9 | i | i | / | / | /
